High-throughput results (PubChem BioAssay)
STAT1 inh: inhibitors of IFN-gamma induced STAT1 signaling; NIH 3T3 STAT1-luciferase reporter, luminescence; inhibition, % at 5.5 µM; 200,000 tested, 0.35% active; AID 920;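 active = inhibition above a set limit, the mean inhibition across all tested compounds plus 3 SD, cut at about 34% in these data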
PERK inh: blocks human PERK kinase; Q9NZJ5; CHO PERK-DD fusion, SEAP luminescence translation reporter; inhibition, % at 5.6 µM; 220,000 tested, 0.17% active;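 active = inhibition above the mean inhibition of all tested compounds plus 3 SD, set separately per screening campaign, cut at about 2.9% in these data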;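 note: PERK kinase domain activated by AP20187 dimerizer at 100 nM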
Target sequence (Q9NZJ5 whole entry, looked up, the tested form may be a part): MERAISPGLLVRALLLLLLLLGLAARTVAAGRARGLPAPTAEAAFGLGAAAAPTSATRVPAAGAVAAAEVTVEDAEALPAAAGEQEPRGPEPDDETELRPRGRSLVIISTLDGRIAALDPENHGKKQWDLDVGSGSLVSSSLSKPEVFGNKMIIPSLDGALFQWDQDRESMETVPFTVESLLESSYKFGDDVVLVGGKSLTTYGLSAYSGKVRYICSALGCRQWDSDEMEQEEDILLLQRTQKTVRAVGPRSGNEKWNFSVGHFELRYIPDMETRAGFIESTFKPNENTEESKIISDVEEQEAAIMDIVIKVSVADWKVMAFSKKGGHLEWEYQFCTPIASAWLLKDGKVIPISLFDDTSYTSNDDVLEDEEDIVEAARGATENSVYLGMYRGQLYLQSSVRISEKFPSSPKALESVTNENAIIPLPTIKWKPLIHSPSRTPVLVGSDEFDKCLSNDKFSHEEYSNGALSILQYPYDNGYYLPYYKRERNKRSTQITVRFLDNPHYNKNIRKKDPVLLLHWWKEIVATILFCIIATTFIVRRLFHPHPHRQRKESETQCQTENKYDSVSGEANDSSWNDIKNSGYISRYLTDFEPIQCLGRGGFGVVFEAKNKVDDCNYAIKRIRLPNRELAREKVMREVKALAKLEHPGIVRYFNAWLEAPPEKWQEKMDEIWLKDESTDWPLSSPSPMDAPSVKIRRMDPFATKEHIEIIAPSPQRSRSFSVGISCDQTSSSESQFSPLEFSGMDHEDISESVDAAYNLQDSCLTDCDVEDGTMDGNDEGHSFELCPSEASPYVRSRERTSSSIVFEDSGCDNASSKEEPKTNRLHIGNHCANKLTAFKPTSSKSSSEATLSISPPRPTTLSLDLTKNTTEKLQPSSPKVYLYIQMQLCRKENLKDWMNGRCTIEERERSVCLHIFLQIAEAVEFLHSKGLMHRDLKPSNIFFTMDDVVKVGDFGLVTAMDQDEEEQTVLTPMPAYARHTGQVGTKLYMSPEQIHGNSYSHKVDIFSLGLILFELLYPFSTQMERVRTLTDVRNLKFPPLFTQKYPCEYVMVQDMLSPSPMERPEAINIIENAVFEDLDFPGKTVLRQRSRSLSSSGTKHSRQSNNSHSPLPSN
STAT3 inh-1: STAT3 signaling inhibition. U3A cells, IL-6 STAT3-luciferase reporter, luminescence; host cell line lacks STAT1. inhibition, % at 5.5 µM. 190,000 tested, 0.89% active. AID 862;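 active = inhibition above the mean inhibition across all screened compounds plus 3 SD, cut at about 44% in these data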
STAT3 activator: increases IL-6 driven STAT3 reporter signal; U3A cells, IL-6 STAT3-luciferase reporter, luminescence; 100% = signal with IL-6 EC80 alone; activation (% of control), % at 5.6 µM; 190,000 tested, 0.91% active;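 active = activation above the screen-wide mean of compound activation plus 3 SD, cut at about 130% in these data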
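Detection: reporter luminescence signal / Assay system: STAT1-lacking human U3A cells, STAT3 luciferase reporter / Incubation: compound pre-incubation 1 h before IL-6, then 6 h stimulation at 37 °C / Control set: IL-6-only high control / Read-out: % activation relative to IL-6 control / Probe or stimulus: Interleukin-6, 33 ng/mL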
STAT3 inh-2: confirmation of STAT3 signaling inhibitors; shares compounds with STAT3 inh-1; U3A cells, IL-6 STAT3 luciferase reporter, luminescence; cell line lacks STAT1; inhibition, % at 5.7 µM; 1,200 tested, 45% active; AID 1265;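 active = inhibition above the hit cutoff computed for the primary STAT3 screen, cut at about 44% in these data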
NFkB inh 2: NF-kappaB inhibition in STAT3 inhibitor counter-screen; shares compounds with STAT3 inh-1; HEK293T NF-kB luciferase reporter, TNF-alpha induced; inhibition, % at 5.7 µM; 1,200 tested, 36% active; AID 1308;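 active = inhibition above the mean of solvent-only control wells plus 3 SD, cutoff set per campaign, cut at about 13% in these data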
STAT1 inh 2: inhibits STAT1, counter-screen to STAT3 inhibitors | shares compounds with STAT3 inh-1 | NIH 3T3 STAT1-luciferase reporter, IFN-gamma induced, luminescence | AID 1317 | 1,200 tested, 27% active | inhibition, % at 5.7 µM;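 active = inhibition above the mean plus 3 SD of solvent-only control wells, limit set per screening run, cut at about 16% in these data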
Numbers stand for hits; – = inactive; · = no result given. Sampled rows, rich in hits. Any-hit rate of the full collection: about 1.8%.

SMILES | STAT1 inh | PERK inh | STAT3 inh-1 | STAT3 activator | STAT3 inh-2 | NFkB inh 2 | STAT1 inh 2
O=C(Nc1ccccc1)C(=O)Nc1ccccn1 | – | – | 70 | – | – | – | –
Cc1ccc(NC(=O)c2cc(-n3cnnc3)ccc2Cl)cc1 | – | – | – | – | · | · | ·
O=C(Nc1cccc(S(=O)(=O)Nc2ccccc2Cl)c1)c1ccc(Cl)nc1 | – | – | 44 | – | 50 | – | –
O=C(Nc1ccc(Cl)cc1)Nc1ccccc1C(=O)O | – | – | 62 | – | – | – | –
COc1ccc(Br)cc1S(=O)(=O)NCc1ccccc1 | – | – | – | – | · | · | ·
O=C(CCl)Nc1cn(-c2ccccc2)nc1-c1ccccc1 | – | – | – | – | · | · | ·
O=C(CSc1nnnn1C1CC2CCC1C2)Nc1ccnc2ccccc12 (stereo not given) | – | – | 81 | – | 89 | 42 | 32
c1ccc(CC2CCN(c3ncnc4sccc34)CC2)cc1 | – | – | 83 | – | 79 | – | –
O=C(Nc1cc(C(F)(F)F)ccc1Cl)c1ccncc1 | – | – | – | – | · | · | ·
COc1cc(SC)ccc1C(=O)Nc1nccs1 | – | – | 58 | – | – | – | –
CCOC(=O)N1CCN(C(=O)c2ccc3c(=O)n(-c4ccc(OC)cc4)c(=S)[nH]c3c2)CC1 | – | – | – | – | · | · | ·
O=C(/C=C/c1ccc([N+](=O)[O-])cc1)Nc1ncc([N+](=O)[O-])s1 | – | – | 50 | – | – | – | –
CN1CCc2nc(NC(=O)COc3ccc(C#N)cc3)sc2C1 | – | – | – | – | · | · | ·
COCCNC(=O)CCSc1nc(-c2ccc(OC)cc2)cc(C(F)(F)F)n1 | – | – | – | – | · | · | ·
COc1cc(C(=O)N2CCN(c3ncnc4sc(C)c(C)c34)CC2)cc(OC)c1OC | 37 | – | 52 | – | 45 | 17 | 31
Clc1nc(-c2ccccc2)cc(-c2ccccc2)n1 | – | – | – | – | · | · | ·
CC(=O)NS(=O)(=O)c1ccc(NC(=O)CN2C(=O)C3C4C=CC(C4)C3C2=O)cc1 (stereo not given) | – | – | – | – | · | · | ·
COc1ccc(CCC(=O)NC(C)C)cc1 | – | – | – | – | · | · | ·
Oc1ccc(N=Nc2ccc3c(c2)OCCO3)c2cccnc12 | – | – | 63 | – | – | – | –
CCOc1ccc(-n2c(-c3ccc(OC)cc3)c[n+]3c2CCCCC3)cc1 | – | – | 85 | – | 87 | 15 | 33
CCCCN(C)C(=O)c1cc2cc3ccc(OC)cc3nc2s1 | – | – | 50 | – | – | – | –
Cc1ccc(C(=O)CSc2cnc3ccccc3n2)cc1C | – | – | 54 | – | – | – | –
COc1cc(C)c(Br)cc1S(=O)(=O)NCc1ccncc1 | – | – | 61 | – | 58 | 20 | 18
O=C(/C=C/c1ccc([N+](=O)[O-])cc1)NCc1ccccn1 | – | – | – | – | · | · | ·
Cc1ccccc1CNC(=O)C(=O)Nc1nccs1 | – | – | – | – | · | · | ·
SMILES | STAT1 inh | PERK inh | STAT3 inh-1 | STAT3 activator | STAT3 inh-2 | NFkB inh 2 | STAT1 inh 2
CCCc1nnc(NC(=O)CCC(=O)N2CCN(S(=O)(=O)c3ccc(F)cc3)CC2)s1 | · | – | · | · | · | · | ·
COc1ccccc1C(=O)Nc1ccc2c(c1)OCCO2 | – | – | – | – | · | · | ·
O=C(NCCCN1CCOCC1)c1ccc(Br)cc1 | – | – | 53 | – | – | – | –
N#Cc1ccccc1COc1ccc(/C=C/C(=O)O)cc1 | – | – | 48 | – | – | 16 | –
CCn1c(SCC(=O)N/N=C/c2c[nH]c3ccccc23)nnc1-c1ccc(Cl)cc1 | – | – | – | – | · | · | ·
Cc1ccc(S(=O)(=O)NCc2ccncc2)c(C)c1C | – | – | 81 | – | 82 | 26 | –
O=C(COC(=O)c1c(Cl)ccc(Cl)c1Cl)NC1CCS(=O)(=O)C1 (stereo not given) | – | – | – | – | · | · | ·
Cc1cccc(OCc2nnc(SCC(=O)N3CC(=O)Nc4ccccc43)o2)c1 | – | – | – | – | · | · | ·
CCCOc1ccc(/C=C/C(=O)Nc2ccc([N+](=O)[O-])cc2)cc1 | – | – | 72 | – | – | 15 | –
CCOc1cc(/C=N/NC(=S)Nc2ccccc2C(F)(F)F)ccc1OCC(=O)N1CCOCC1 | – | – | – | – | · | · | ·
CCOc1ccc(-n2c(-c3ccccc3)c[n+]3c2CCC3)cc1 | – | – | 71 | – | 59 | – | 22
COc1cccc(CNC(=O)c2cc3c(C)nc4ccccc4c3o2)c1 | – | – | 46 | – | – | – | –
Cc1ccc(-c2ccc(/C=N/NC(N)=S)o2)cc1 | · | – | · | · | · | · | ·
Cc1cnc(NC(=O)C2COc3ccccc3O2)s1 (stereo not given) | – | – | 71 | – | – | – | –
CCOc1ccc(-n2c(-c3ccc(Br)cc3)c[n+]3c2CCCCC3)cc1 | – | – | 60 | – | – | – | 23
c1ccc(-c2ncc(-c3ccn[nH]3)s2)cc1 | – | – | 46 | – | – | – | –
O=C(c1cc2sccc2n1Cc1ccc(F)cc1)N1CCN(c2nc3ccccc3s2)CC1 | – | – | 47 | – | – | – | 17
c1ccc(C2=NNC(=NC3CC3)SC2)cc1 | – | – | 74 | – | – | – | –
O=C(NCc1ccccc1)c1cccc(COc2ccc3c(c2)CCC3)c1 | – | – | 56 | – | 45 | 34 | 27
N#Cc1ccc(C(=O)Nc2cccc3ncccc23)c(F)c1 | – | – | – | – | · | · | ·
C/C(=N\N1C(=O)c2ccccc2NC1c1ccco1)c1ccccc1O (stereo not given) | – | – | 46 | – | – | – | –
COc1cc(OC)cc(C(=O)N[C@H](C(=O)Nc2cccc(S(=O)(=O)N3CCCC3)c2)C(C)C)c1 | · | – | · | · | · | · | ·
Cc1ccccc1-c1nc2ccccc2[nH]1 | – | – | – | – | · | · | ·
O=C(NCc1ccc2c(c1)OCO2)c1ccccn1 | – | – | – | – | · | · | ·
Cc1ccc2nc(NC(=O)CSCC(=O)OCC(=O)c3ccc(Br)cc3)sc2c1 | 36 | – | 87 | – | 67 | 23 | 33
SMILES | STAT1 inh | PERK inh | STAT3 inh-1 | STAT3 activator | STAT3 inh-2 | NFkB inh 2 | STAT1 inh 2
COc1ccc(-c2csc(/C=C/c3ccc4c(c3)OCO4)n2)cc1OC | – | – | – | – | · | · | ·
Nc1nc(Cl)cc(N2CCC(c3cc(-c4ccc(Cl)cc4)n[nH]3)CC2)n1 | – | – | 53 | – | 46 | – | 21
COc1ccc(-c2csc(N3C(=N)SCC3=O)n2)cc1 | – | – | 50 | – | – | – | –
COc1cccc(OC)c1C(=O)NNC(=O)c1cccc(COc2ccc3c(c2)CCC3)c1 | – | – | 53 | – | – | 23 | 21
CC(C)N1CCN(Cc2cccn2-c2ccccn2)CC1CCO (stereo not given) | – | – | – | – | · | · | ·
O=C(CSc1cn(CCNC(=O)c2ccc3ccccc3c2)c2ccccc12)NCc1ccco1 | – | – | – | – | · | · | ·
Cn1c(SCC(=O)Nc2ccccc2)nc2c([nH]c3ccccc32)c1=O | – | – | – | – | · | · | ·
